PHOSPHO1 inh: inhibitors of human PHOSPHO1 phosphatase. Q8TCT1. recombinant PHOSPHO1, absorbance phosphatase assay. inhibition, % at 13.3 µM. AID 1565. 290,000 tested, 1.1% active; in the data active = inhibition above about 60%
Target sequence (Q8TCT1 whole entry, looked up): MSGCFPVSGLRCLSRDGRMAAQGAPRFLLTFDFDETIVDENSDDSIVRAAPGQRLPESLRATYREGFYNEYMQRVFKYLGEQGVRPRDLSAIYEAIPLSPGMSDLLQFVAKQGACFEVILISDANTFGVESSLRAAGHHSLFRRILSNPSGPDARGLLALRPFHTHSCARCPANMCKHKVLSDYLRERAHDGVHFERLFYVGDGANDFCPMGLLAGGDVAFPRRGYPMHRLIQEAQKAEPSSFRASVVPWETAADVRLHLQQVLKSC
HSF-1 act: increases HSF-1 driven luciferase reporter signal | activation, % at 9 µM | AID 504408 | NIH3T3-HGL HSF-1 luciferase reporter, MG132, 8 h; 100% = twice DMSO control signal | 300,000 tested, 1.7% active;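 active = mean replicate activation of at least 50% with a set share of replicates each reaching 50%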;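 note: 0% = median of the neutral control wells and 100% = twice that signal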
CHT PAM: allosteric activators of human choline transporter CHT; Q9GZV3; CHT-expressing cells, membrane potential dye, choline EC20; stronger effect = higher value; LV-AA mutant CHT in HEK293 cells; B-score at 10 µM; 310,000 tested, 0.49% active;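 active = initial fluorescence not abnormally high and integrated response B-score, plate-corrected, over 3 SD above library mean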
HSF1 inhib: HSF1 inhibition | 300,000 tested, 0.77% active | AID 2098 | activity change, negative = inhibition, % at 7.5 µM (by protocol) | NIH3T3-HGL HSE-luciferase, MG132-induced, luminescence 8 h; stronger effect = lower value;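 active = more than half of replicate wells show activity change below -50%, luminescence cut by over half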;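 note: luciferase reports HSF-1 transcriptional activity via heat shock element; 0% = median of DMSO wells and -100% = zero luminescence signal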
CHT block: inhibits the human high affinity choline transporter | Q9GZV3 | CHT-expressing cells, membrane potential dye, choline response; stronger effect = lower value | B-score at 10 µM | 310,000 tested, 0.86% active | AID 488975;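 active = B-score over 3 SD under the library average, and starting fluorescence ratio not unusually high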;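 note: choline stimulus applied at its EC90 after an EC20 pre-addition; B-score computed on integrated fluorescence ratio after choline addition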
Lipid droplet: modulators of hepatic lipid droplet formation. inhibition, % at 6.5 µM. 240,000 tested, 0.4% active. AML12 mouse hepatocytes, oleate lipid droplets, BODIPY imaging;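 active = lipid droplet intensity inhibited by at least 50%, with more than 500 cells counted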
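Material – mouse AML12 hepatocyte cell line, fixed after treatment · Compound dosing – one dose, 6.5 µM compound · Times – compound with oleate, overnight · Measured by – Image-based BODIPY and DAPI two-channel analysis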
CHT activ conf: human CHT activation, confirmatory screen. activation, % at 10 µM. CHT-expressing cells, membrane potential dye fluorescence (FDSS); % of choline EC20–EC90 response window; HEK293 expressing CHT LV-AA mutant; choline added at its EC20. 2,500 tested, 91% active. AID 504833. shares compounds with CHT PAM;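 active = primary screen active, with duplicate mean activation above negative control mean plus 3 SD, cut at about 11% in these data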
HEK293 MP dye: activity in parental HEK293 cells lacking CHT. ratio readout change at 10 µM, hits read low. 2,500 tested, 62% active. shares compounds with CHT PAM. membrane potential dye fluorescence (FDSS); measured after EC20 choline addition;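 active = duplicate-averaged ratio beyond 3 SD from buffer wells, up or down, though filed actives are nearly all decreases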
* = called active by the depositor; i = inactive; ? = inconclusive; · = not tested or not shown. An excerpt weighted towards active compounds, which were near 4.9% of everything screened.

SMILES	PHOSPHO1 inh	HSF-1 act	CHT PAM	HSF1 inhib	CHT block	Lipid droplet	CHT activ conf	HEK293 MP dye
c1ccc(-c2nnc(OCCN3CCOCC3)c3ccccc23)cc1	25	3	i	-5	i	-2	·	·
c1ccc(-c2c[n+]3c(n2-c2ccccc2)SCC3)cc1	32	-6	6.6*	4	i	5	49*	-33*
CCN1CCN(c2nc3c(C)cccn3c(=O)c2/C=C(\C#N)C(=O)NC)CC1	-1	-1	9.1*	-4	i	4	47*	-45*
Cc1nc2c(ccc3nc(NC(=O)C(c4ccccc4)c4ccccc4)sc32)s1	-21	-6	i	-4	i	-4	·	·
Cc1cc(/C=N/NC(N)=O)c(C)n1-c1ccc(F)cc1	-8	20	14*	4	i	-6	23*	i
O=C(NCC(c1ccco1)N1CCc2ccccc2C1)c1ccc(Cl)cc1 (configuration not stated)	·	6	i	-4	i	·	11*	i
Cc1ccc(OCCNc2ccc(C(F)(F)F)cc2[N+](=O)[O-])cc1	3	32	i	19	i	-11	·	·
O=C(CSc1ccc(-c2ccccc2)nn1)N1CCCc2ccccc21	-18	-14	i	-11	i	-42	·	·
CN(Cc1cccc(F)c1)C(=O)c1ccccc1Sc1ccccc1C#N	33	7	7.2*	3	i	-1	31*	i
Cc1ccnc(SCCn2c(N3CCOCC3)nc3c2c(=O)[nH]c(=O)n3C)n1	·	·	10*	·	i	·	65*	-58*
Cc1ccc(S(=O)(=O)N(C)C)cc1NC(=S)NC12CC3CC(CC(C3)C1)C2	-4	7	·	-2	·	11	·	·
CCC(Oc1ccccc1)C(=O)Nc1nnc(C)s1 (configuration not stated)	-7	2	i	-8	i	7	·	·
CNC(=O)CSCc1cnn(-c2ccccc2)c1-n1cccc1	25	16	i	6	i	-9	·	·
O=C(O)c1ccccc1-c1ccccc1C(=O)NNc1ccccc1	-6	-4	i	-3	i	9	·	·
CN1CCN(C(=O)CSc2nc(-c3ccncc3)ccc2C#N)CC1	1	·	8.1*	·	i	·	44*	-37*
CN1CCN(C(=O)/C(C#N)=C/c2ccc(F)cc2)CC1	20	10	i	-1	i	11	·	·
Cc1c2c(n3c(nc4ccccc43)c1C#N)N(CCN(C)C)CC2	32	24	7.1*	3	i	-9	42*	-70*
O=C(Nc1ccc(N2CCCC2)c(Cl)c1)c1ccc([N+](=O)[O-])o1	4	·	·	·	·	8	·	·
COc1ccc2c(c1)CCCN2S(=O)(=O)c1ccc(Cl)cc1	·	44	i	15	i	-22	·	·
COC(=O)c1ccc(NC(=O)C[n+]2ccccc2)cc1	14	0	i	0	i	-7	·	·
N#C/C(=N\Nc1c(Cl)cccc1Cl)C(=O)NN	8	9	12*	0	i	-14	19*	-40*
O=C(Nc1ccc2nc(SCc3ccc(Cl)cc3)sc2c1)c1ccccc1C(=O)N1CCOCC1	6	3	i	18	i	·	46*	i
CN(C)c1ccc(C(=S)N2CCNCC2)cc1	-9	5	i	-4	i	29	·	·
CCOC(=O)c1cnc2ccc(Cl)cc2c1NCCN(C)C	-18	8	i	2	i	-1	27*	-39*
CCOC(=O)C1(Cc2ccccc2)CCCN(Cc2cccc(C(C)=O)c2)C1 (configuration not stated)	56	29	i	13	i	-29	·	·
SMILES	PHOSPHO1 inh	HSF-1 act	CHT PAM	HSF1 inhib	CHT block	Lipid droplet	CHT activ conf	HEK293 MP dye
Cc1ccc(C2=NN(C(=O)CSc3nc4ncc(Cl)cc4[nH]3)C(c3ccco3)C2)cc1 (configuration not stated)	-55	-5	i	-2	i	-10	·	·
O=C(CN1C(=O)/C(=C\c2ccccc2Cl)Sc2ccccc21)NCCCN1CCOCC1	22	19	i	16	i	-1	·	·
Cc1nn2c3ccccc3n(CCN3CCCCC3)c2nc1=O	0	-10	7.1*	-4	i	9	39*	-42*
Clc1ccccc1-c1nn2c(-c3ccccn3)nnc2s1	6	0	i	3	i	·	43*	-38*
COCCCn1c(=NC(=O)c2ccccc2)c(C#N)cc2c(=O)n3cccc(C)c3nc21	-63	-22	i	-12	i	3	·	·
CC(OCc1ccccc1)C(NC(=O)OC(C)(C)C)C(=O)NCC1CCCO1 (configuration not stated)	1	-4	i	0	i	-1	·	·
Cc1ccc(C(=O)c2c(C)oc3c2C(=O)C(=O)c2ccccc2-3)cc1	-4	14	i	16	i	·	·	·
CN1C(C(=O)N2CCc3ccccc3C2)=CC(c2ccc(F)cc2)=NS1(=O)=O	26	3	6.7*	2	i	-12	13*	i
CCn1c(C)[n+](CCOCC[n+]2c(C)n(CC)c3cc(Cl)c(Cl)cc32)c2cc(Cl)c(Cl)cc21	83*	·	6.7*	·	i	-4	31*	-49*
Cc1ccc(OCC(=O)N(Cc2cccs2)C2CCS(=O)(=O)C2)cc1C (configuration not stated)	37	-6	i	11	i	-18	·	·
Cn1c(-c2ccc3ccccc3n2)nc2cnccc21	14	28	i	23	i	·	45*	-40*
COc1ccc(N=Cc2sc3ccccc3c2Cl)cc1	27	-45	i	?	i	·	·	·
CN(C)c1ccc2c3c(ccc(N(C)C)c13)C(=O)OC2	28	6	7.3*	-9	i	6	80*	-96*
CCC(N=c1cc(-c2ccc(OC)cc2)oc2ccc(C)cc12)C(=O)O (configuration not stated)	-30	59*	i	32	i	-35	32*	-27*
CCOc1ccc(N(C)S(=O)(=O)c2ccc3[nH]cc(C(=O)NCC(OC)OC)c(=O)c3c2)cc1	32	-11	i	-1	i	-5	21*	i
Cc1ccc(-c2nn(C)c(=O)c3ccccc23)cc1S(=O)(=O)NCCO	27	0	i	5	i	-5	·	·
